Source: ChEMBL document CHEMBL5303300, “EUbOPEN Chemogenomics Library - Multiplex” (2023)
Values joined by “and” are separate entries in the source; they are usually repeats but may differ in a detail not shown here. Identical values can stand only once.

Experiments:
Fibroblast = test: Multiplex assay against human fibroblast; assay type: toxicity, cell-based; conditions: number of replicates 2
Procedure, shortened: (§1)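 Values for tubulin, mitochondrial-mass and membrane-permeability phenotypes are per cents of cells with healthy nuclei. These cells were identified by CellPathfinder machine-learning gating of live cells that had been stained at seeding with Hoechst33342, BioTracker Green Microtubule Cytoskeleton Dye, MitoTracker Red and Annexin V Alexa Fluor 680 and imaged on a CQ1 microscope at 37°C and 5% CO2 after compound addition. The gating first set Hoechst high-intensity objects apart from normal cells, then split normal cells into healthy, pyknosed or fragmented nuclei, and pyknosed cells into mitotic or apoptotic.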

HEK-293T = test: Multiplex assay against HEK293T; assay type: toxicity, cell-based; conditions: human, number of replicates 2; procedure, shortened: as §1
[1] = 12 h, 1 µM, compound concentration 1 uM
[2] = 12 h, 10 µM, compound concentration 10 uM
[3] = 24 h, 1 µM, compound concentration 1 uM
[4] = 24 h, 10 µM, compound concentration 10 uM
[5] = 48 h, 1 µM, compound concentration 1 uM
[6] = 48 h, 10 µM, compound concentration 10 uM

CCc1ncnc(N2CCN(C(C)=O)CC2)c1C#Cc1ccc(N)nc1.Cl.Cl
Population Apoptotic (%) (Fibroblast; [1]): 39% and 41%
Population Fragmented Nuclei (%) (Fibroblast; [1]): 26% and 16%
Population Healthy Nuclei (%) (Fibroblast; [1]): 48% and 55%
Population Hoechst High Intensity Objects (%) (Fibroblast; [1]): 0%
Population Membrane Permeable-Phenotype (%) (Fibroblast; [1]): 8% and 9%
Population Mitochondria Different-Phenotype (%) (Fibroblast; [1]): 1% and 2%
Population Mitotic Cells (%) (Fibroblast; [1]): 60% and 58%
Population Normal (%) (Fibroblast; [1]): 99%
Population Pyknosed Nuclei (%) (Fibroblast; [1]): 24% and 28%
Population Tubulin-Different-Phenotype (%) (Fibroblast; [1]): 20% and 15%
Total Cell Count (Fibroblast; [1]): 278 and 215
Population Apoptotic (%) (Fibroblast; [2]): 47%
Population Fragmented Nuclei (%) (Fibroblast; [2]): 19% and 25%
Population Healthy Nuclei (%) (Fibroblast; [2]): 53% and 54%
Population Hoechst High Intensity Objects (%) (Fibroblast; [2]): 0%
Population Membrane Permeable-Phenotype (%) (Fibroblast; [2]): 4% and 8%
Population Mitochondria Different-Phenotype (%) (Fibroblast; [2]): 4% and 0%
Population Mitotic Cells (%) (Fibroblast; [2]): 52%
Population Normal (%) (Fibroblast; [2]): 100%
Population Pyknosed Nuclei (%) (Fibroblast; [2]): 26% and 19%
Population Tubulin-Different-Phenotype (%) (Fibroblast; [2]): 41% and 42%
Total Cell Count (Fibroblast; [2]): 180 and 245
Population Apoptotic (%) (Fibroblast; [3]): 53% and 46%
Population Fragmented Nuclei (%) (Fibroblast; [3]): 28% and 10%
Population Healthy Nuclei (%) (Fibroblast; [3]): 46% and 64%
Population Hoechst High Intensity Objects (%) (Fibroblast; [3]): 1% and 0%
Population Membrane Permeable-Phenotype (%) (Fibroblast; [3]): 12% and 4%
Population Mitochondria Different-Phenotype (%) (Fibroblast; [3]): 0% and 1%
Population Mitotic Cells (%) (Fibroblast; [3]): 46% and 53%
Population Normal (%) (Fibroblast; [3]): 98% and 99%
Population Pyknosed Nuclei (%) (Fibroblast; [3]): 25% and 24%
Population Tubulin-Different-Phenotype (%) (Fibroblast; [3]): 12% and 9%
Total Cell Count (Fibroblast; [3]): 259 and 210
Population Apoptotic (%) (Fibroblast; [4]): 65% and 63%
Population Fragmented Nuclei (%) (Fibroblast; [4]): 18% and 31%
Population Healthy Nuclei (%) (Fibroblast; [4]): 51% and 55%
Population Hoechst High Intensity Objects (%) (Fibroblast; [4]): 0%
Population Membrane Permeable-Phenotype (%) (Fibroblast; [4]): 4% and 6%
Population Mitochondria Different-Phenotype (%) (Fibroblast; [4]): 5% and 0%
Population Mitotic Cells (%) (Fibroblast; [4]): 34% and 36%
Population Normal (%) (Fibroblast; [4]): 100% and 99%
Population Pyknosed Nuclei (%) (Fibroblast; [4]): 29% and 12%
Population Tubulin-Different-Phenotype (%) (Fibroblast; [4]): 37% and 27%
Total Cell Count (Fibroblast; [4]): 176 and 264
Population Apoptotic (%) (Fibroblast; [5]): 48% and 54%
Population Fragmented Nuclei (%) (Fibroblast; [5]): 28% and 14%
Population Healthy Nuclei (%) (Fibroblast; [5]): 58% and 75%
Population Hoechst High Intensity Objects (%) (Fibroblast; [5]): 1% and 0%
Population Membrane Permeable-Phenotype (%) (Fibroblast; [5]): 5% and 6%
Population Mitochondria Different-Phenotype (%) (Fibroblast; [5]): 0%
Population Mitotic Cells (%) (Fibroblast; [5]): 51% and 45%
Population Normal (%) (Fibroblast; [5]): 98% and 99%
Population Pyknosed Nuclei (%) (Fibroblast; [5]): 12% and 10%
Population Tubulin-Different-Phenotype (%) (Fibroblast; [5]): 10% and 7%
Total Cell Count (Fibroblast; [5]): 259 and 219
Population Apoptotic (%) (Fibroblast; [6]): 62% and 68%
Population Fragmented Nuclei (%) (Fibroblast; [6]): 13% and 21%
Population Healthy Nuclei (%) (Fibroblast; [6]): 63% and 67%
Population Hoechst High Intensity Objects (%) (Fibroblast; [6]): 0%
Population Membrane Permeable-Phenotype (%) (Fibroblast; [6]): 5% and 1%
Population Mitochondria Different-Phenotype (%) (Fibroblast; [6]): 8% and 0%
Population Mitotic Cells (%) (Fibroblast; [6]): 37% and 32%
Population Normal (%) (Fibroblast; [6]): 100%
Population Pyknosed Nuclei (%) (Fibroblast; [6]): 22% and 10%
Population Tubulin-Different-Phenotype (%) (Fibroblast; [6]): 36% and 25%
Total Cell Count (Fibroblast; [6]): 163 and 231
Population Apoptotic (%) (HEK-293T; [1]): 62% and 67%
Population Fragmented Nuclei (%) (HEK-293T; [1]): 5% and 4%
Population Healthy Nuclei (%) (HEK-293T; [1]): 80% and 82%
Population Hoechst High Intensity Objects (%) (HEK-293T; [1]): 12% and 10%
Population Membrane Permeable-Phenotype (%) (HEK-293T; [1]): 2% and 0%
Population Mitochondria Different-Phenotype (%) (HEK-293T; [1]): 40% and 39%
Population Mitotic Cells (%) (HEK-293T; [1]): 37% and 32%
Population Normal (%) (HEK-293T; [1]): 87% and 89%
Population Pyknosed Nuclei (%) (HEK-293T; [1]): 13% and 12%
Population Tubulin-Different-Phenotype (%) (HEK-293T; [1]): 62% and 57%
Total Cell Count (HEK-293T; [1]): 352 and 438
Population Apoptotic (%) (HEK-293T; [2]): 79% and 66%
Population Fragmented Nuclei (%) (HEK-293T; [2]): 5% and 4%
Population Healthy Nuclei (%) (HEK-293T; [2]): 77%
Population Hoechst High Intensity Objects (%) (HEK-293T; [2]): 15% and 9%
Population Membrane Permeable-Phenotype (%) (HEK-293T; [2]): 0% and 1%
Population Mitochondria Different-Phenotype (%) (HEK-293T; [2]): 60% and 59%
Population Mitotic Cells (%) (HEK-293T; [2]): 20% and 33%
Population Normal (%) (HEK-293T; [2]): 84% and 90%
Population Pyknosed Nuclei (%) (HEK-293T; [2]): 16% and 17%
Population Tubulin-Different-Phenotype (%) (HEK-293T; [2]): 80% and 76%
Total Cell Count (HEK-293T; [2]): 304 and 297
Population Apoptotic (%) (HEK-293T; [3]): 66% and 56%
Population Fragmented Nuclei (%) (HEK-293T; [3]): 8% and 11%
Population Healthy Nuclei (%) (HEK-293T; [3]): 78% and 74%
Population Hoechst High Intensity Objects (%) (HEK-293T; [3]): 15% and 23%
Population Membrane Permeable-Phenotype (%) (HEK-293T; [3]): 1%
Population Mitochondria Different-Phenotype (%) (HEK-293T; [3]): 41% and 42%
Population Mitotic Cells (%) (HEK-293T; [3]): 33% and 43%
